Rows were chosen to be rich in hits. Some 1.4% of all compounds tested hit in one or more screens of this group.
Tb MetRS inh – T. brucei MetRS inhibitors, primary screen, biochemical, luminescence. purified T. brucei MetRS, ATP depletion, Kinase-Glo luminescence. 0.4% of 360,000 active. inhibition, % at 11.9 µM;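 active = inhibition above a per-plate cutoff of the control wells' mean inhibition plus 3 SD, cut at about 5.5% in these data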
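Assay system: T. brucei methionyl-tRNA synthetase, purified | Medium: HEPES buffer with MgCl2, KCl, DTT, spermine, BSA, pyrophosphatase | Compound: 11.9 µM single point | Incubation: 15 min enzyme-compound preincubation, 2 h reaction, 10 min detection, 25 °C | Measured by: Kinase-Glo luciferase luminescence reporting remaining unconsumed ATP | Measure: % inhibition normalized to control-well medians | Replication: Singlicate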
IDE inh – human IDE inhibitors in live cells, primary screen, fluorescence polarization, HEK cells, FAbetaB substrate; FAbetaB cleavage; Insulin-degrading enzyme (Homo sapiens), P14735; 0.41% of 320,000 active; inhibition, % at 5.59 µM;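 active = percent inhibition above the average of all tested compounds plus 3 SD, set per screening campaign, cut at about 16% in these data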;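 note: IDE supplied by intact live HEK cells; FP after avidin binding of uncleaved biotin substrate so inhibition keeps polarization high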
CR mimetic SO – reduction of superoxide in aged yeast, primary screen, HTS; S. cerevisiae aged cells, superoxide DHE fluorescence; hits give low values; superoxide response (% of plate mean), % at 10 µM; 0.18% of 330,000 active;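 active = superoxide response under a set limit, about three screen SD below normal, cut at about 65% in these data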;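 note: yeast aged for seven days with compound at 30 °C before DHE staining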
HDAC3 inhib – HDAC3 deacetylase inhibitors, primary screen, biochemical, fluorescence, cell-free homogeneous. Histone deacetylase 3 (Homo sapiens), O15379. recombinant HDAC3, fluorogenic peptide/trypsin coupled. inhibition, % at 8.3 µM. 0.15% of 320,000 active. AID 2718, 2010; in the data active = inhibition above about 26%, passing the limit was not always enough
Target sequence (O15379 whole entry, looked up): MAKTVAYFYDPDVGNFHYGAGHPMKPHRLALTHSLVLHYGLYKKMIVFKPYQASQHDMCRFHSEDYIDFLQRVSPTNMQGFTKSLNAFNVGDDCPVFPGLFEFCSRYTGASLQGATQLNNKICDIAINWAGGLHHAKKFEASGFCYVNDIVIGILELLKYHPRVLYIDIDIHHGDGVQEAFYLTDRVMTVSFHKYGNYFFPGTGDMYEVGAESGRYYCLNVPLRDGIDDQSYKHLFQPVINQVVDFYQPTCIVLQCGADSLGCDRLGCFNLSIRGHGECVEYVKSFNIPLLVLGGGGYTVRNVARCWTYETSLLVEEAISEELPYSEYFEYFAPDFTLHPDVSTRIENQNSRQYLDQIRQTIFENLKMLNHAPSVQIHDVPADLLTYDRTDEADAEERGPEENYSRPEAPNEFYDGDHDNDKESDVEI
Efflux pump mplx – inhibitors of Candida efflux pumps in yeast, primary screen, S. cerevisiae, Nile Red, multiplex; inhibition, % at 10 µM; S. cerevisiae Candida pump triplex; 0.44% of 330,000 active;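 active = plate passing quality check with inhibition over a set limit, or well fluorescence over plate mean plus 4 SD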;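 note: Nile Red retained in pooled yeast measured as flow cytometry median fluorescence; higher means more Nile Red kept so more efflux inhibition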
IDE cell activ – human IDE activators in live cells, primary screen, fluorescence polarization, HEK cells, FAbeta-B substrate; FAbeta-B cleavage; 0% vehicle, 100% cell-free pure enzyme wells; activation, % at 5.96 µM; 0.073% of 340,000 active; AID 493087, 2011;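 active = activation above the mean of all tested compounds plus 3 SD, set per screening campaign, cut at about 17% in these data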
Cmpd fluor yeast – compound fluorescence in yeast efflux pump counter-screen. shares compounds with Efflux pump mplx. S. cerevisiae AD/pABC3, flow cytometry. fluorescence ratio to DMSO, % at 10 µM. 4% of 1,700 active. AID 588517;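 active = fluorescence ratio to DMSO above its plate's cutoff, the plate mean ratio plus 5 SD, cut at about 210% in these data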;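 note: unstained yeast with no Nile Red so the signal is compound autofluorescence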
Mdr1 pump inh – inhibitors of Candida albicans Mdr1 efflux, confirmation, flow cytometry, singleplex, Cherry Pick1 set; inhibition, % at 10 µM; shares compounds with Efflux pump mplx; AID 588518, 2011; S. cerevisiae AD/CaMDR1, Nile Red efflux; 1% of 1,700 active; in the data active = inhibition above about 26%;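 note: higher means more Nile Red retained so more efflux inhibition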
CaCdr2 efflux inh – inhibitors of Candida albicans Cdr2 efflux pump, confirmation, S. cerevisiae AD/CaCDR2, flow cytometry, cherry pick 1, singleplex; shares compounds with Efflux pump mplx; AID 588520, 2011; Nile Red retention; 4% of 1,700 active; Nile Red retention ratio vs DMSO, % at 10 µM; in the data active = Nile Red retention ratio vs DMSO above about 190%;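 note: higher ratio means more blocking of Cdr2 efflux of the dye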
CaCdr1 efflux inh – inhibitors of Candida albicans Cdr1 efflux pump, confirmation, S. cerevisiae AD/CaCDR1, flow cytometry, cherry pick 1, singleplex | inhibition, % at 10 µM | AID 588522, 2011 | shares compounds with Efflux pump mplx | Nile Red efflux | 1% of 1,700 active;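 active = inhibition above the screen-wide mean plus twice its standard deviation, cut at about 32% in these data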
Large screens that a line does not name were inactive (follow-up assays come after a bar, where shown).

CC(=O)Nc1ccc(S(=O)(=O)N2CCN(c3nc4ccccc4n3CC(C)C)CC2)cc1	Efflux pump mplx 1.0 (no result: IDE inh) | Cmpd fluor yeast inactive | Mdr1 pump inh inactive | CaCdr2 efflux inh inactive | CaCdr1 efflux inh inactive
O=C(COC(=O)c1cccc(Cl)c1Cl)NCCN1C(=O)CSC1=O	none | Cmpd fluor yeast inactive | Mdr1 pump inh inactive | CaCdr2 efflux inh inactive | CaCdr1 efflux inh inactive
O=C(O)CC1c2ccccc2CCN1S(=O)(=O)c1ccccc1 (stereo unspecified)	none (no result: IDE cell activ)
CC1CCN(C(=O)c2ccc(S(=O)(=O)Cc3ccccc3F)c([N+](=O)[O-])c2)CC1	Efflux pump mplx 5.8 | Cmpd fluor yeast inactive | Mdr1 pump inh inactive | CaCdr2 efflux inh inactive | CaCdr1 efflux inh inactive
COc1ccc(Br)cc1/C=c1\sc2nc(-c3ccco3)nn2c1=O	Efflux pump mplx 1.1 | Cmpd fluor yeast inactive | Mdr1 pump inh inactive | CaCdr2 efflux inh inactive | CaCdr1 efflux inh inactive
O=C(CN1CCN(CCC(=O)Nc2ccccc2F)CC1)Nc1ccc(F)cc1	none
O=C1OCC(c2ccccc2)=C1c1ccccc1	none
Cc1cccc(Nc2nc(C)cc(C)c2C#N)c1	none
COc1ccc(OCCSc2nnc(CCNC(=O)c3ccc(OC)cc3)n2C)cc1	Efflux pump mplx 23.7 | Cmpd fluor yeast inactive | Mdr1 pump inh inactive | CaCdr2 efflux inh inactive | CaCdr1 efflux inh inactive
Cc1cc(NS(=O)(=O)c2ccc(NC(=O)C(CC(C)C)N3C(=O)c4ccccc4C3=O)cc2)nc(C)n1 (stereo unspecified)	Efflux pump mplx 0.9 | Cmpd fluor yeast inactive | Mdr1 pump inh inactive | CaCdr2 efflux inh inactive | CaCdr1 efflux inh inactive
CS(=O)(=O)NNC(=O)c1cc2cc3ccccc3nc2s1	none
O=c1[nH]nc(Cc2ccc(Cl)cc2)c2ccccc12	none
N#Cc1ccc(C(=O)Nc2ccc3ccccc3c2)cc1	none
CC(=O)Oc1ccc(C(c2ccc(OC(C)=O)cc2)c2ccccn2)cc1	none (no result: HDAC3 inhib)
O=C(Oc1ccccc1/C=C\C(=O)c1cc2ccccc2o1)c1ccccc1	Efflux pump mplx 16 | Cmpd fluor yeast inactive | Mdr1 pump inh inactive | CaCdr2 efflux inh inactive | CaCdr1 efflux inh inactive
COc1cc2c(cc1OC)CN(C(=S)Nc1ccc(C)cc1C)CC2	Efflux pump mplx 1.1 | Cmpd fluor yeast inactive | Mdr1 pump inh inactive | CaCdr2 efflux inh inactive | CaCdr1 efflux inh inactive
Cc1ccc(-c2nc3s/c(=C\c4ccco4)c(=O)n3n2)cc1	Efflux pump mplx 0.8 | Cmpd fluor yeast inactive | Mdr1 pump inh inactive | CaCdr2 efflux inh inactive | CaCdr1 efflux inh inactive
O=C1OCCN1C(=O)[C@H]1[C@H](c2ccc(F)cc2)C(c2cccc(Cl)c2)=NN1c1ccccc1	Efflux pump mplx 1.4 (no result: IDE inh, HDAC3 inhib) | Cmpd fluor yeast inactive | Mdr1 pump inh inactive | CaCdr2 efflux inh inactive | CaCdr1 efflux inh inactive
COc1ccc(CC(=O)O/N=C(\N)c2ccc(C)cc2)cc1	none | Cmpd fluor yeast inactive | Mdr1 pump inh inactive | CaCdr2 efflux inh inactive | CaCdr1 efflux inh inactive
COc1ccc(NC2CC(=O)N(c3cc([N+](=O)[O-])ccc3C)C2=O)cc1 (stereo unspecified)	Efflux pump mplx 1.1 | Cmpd fluor yeast inactive | Mdr1 pump inh inactive | CaCdr2 efflux inh inactive | CaCdr1 efflux inh inactive
Oc1ccc(N=Nc2c(O)ccc3ccccc23)cc1	Efflux pump mplx 0.8 | Cmpd fluor yeast inactive | Mdr1 pump inh inactive | CaCdr2 efflux inh 204 | CaCdr1 efflux inh inactive
CCN(CC)c1ccc2c(Cl)c(Br)c(=O)oc2c1	Efflux pump mplx 8.6 | Cmpd fluor yeast 452 | Mdr1 pump inh inactive | CaCdr2 efflux inh 504 | CaCdr1 efflux inh inactive
COc1ccccc1/C=c1\sc2nc(-c3ccccc3OC)nn2c1=O	none | Cmpd fluor yeast inactive | Mdr1 pump inh inactive | CaCdr2 efflux inh inactive | CaCdr1 efflux inh inactive
CCC(C)C(=O)Nc1nnc(CCc2ccccc2)s1 (stereo unspecified)	Efflux pump mplx 1.2 | Cmpd fluor yeast inactive | Mdr1 pump inh inactive | CaCdr2 efflux inh inactive | CaCdr1 efflux inh inactive
Cc1ccc(/C=c2\sc3nc(-c4ccccc4Br)nn3c2=O)o1	none | Cmpd fluor yeast inactive | Mdr1 pump inh inactive | CaCdr2 efflux inh inactive | CaCdr1 efflux inh inactive
C=CCn1c(=S)[nH]c2sccc2c1=O	Efflux pump mplx 0.8 | Cmpd fluor yeast inactive | Mdr1 pump inh inactive | CaCdr2 efflux inh inactive | CaCdr1 efflux inh inactive
O=C(Cc1c2ccccc2nc2ccccc12)c1ccccc1	Efflux pump mplx 15 | Cmpd fluor yeast inactive | Mdr1 pump inh inactive | CaCdr2 efflux inh inactive | CaCdr1 efflux inh inactive
N#CC(C(=O)NCc1ccccc1)c1nc2ccccc2nc1N1CCCC1 (stereo unspecified)	Efflux pump mplx 0.9 | Cmpd fluor yeast inactive | Mdr1 pump inh inactive | CaCdr2 efflux inh inactive | CaCdr1 efflux inh inactive
O=C1CC[C@@H](C(=O)N2CSC[C@@H]2C(=O)Nc2cccc(C(F)(F)F)c2)N1	none (no result: IDE inh, CR mimetic SO, HDAC3 inhib, Efflux pump mplx, IDE cell activ)
COc1c(C)cc(C(=O)C2CCCN(S(=O)(=O)N(C)C)C2)cc1C (stereo unspecified)	none
O=C1C(Cl)=C(Nc2ccc3cn[nH]c3c2)C(=O)c2ccccc21	Efflux pump mplx 0.7 | Cmpd fluor yeast inactive | Mdr1 pump inh inactive | CaCdr2 efflux inh inactive | CaCdr1 efflux inh inactive
CCc1nc2ccc(C(=O)NCc3cccs3)cn2c1N(C)Cc1nccs1	none (no result: IDE inh, CR mimetic SO, HDAC3 inhib, Efflux pump mplx, IDE cell activ)
NC(=O)c1nc(-c2ccco2)nc2c1[nH]c(=O)n2-c1ccc(Cl)c(Cl)c1	Efflux pump mplx 1.2 | Cmpd fluor yeast inactive | Mdr1 pump inh inactive | CaCdr2 efflux inh inactive | CaCdr1 efflux inh inactive
Cc1ccc(N2CCN(C(CCc3ccccc3)C(=O)Nc3c(C)cccc3C)CC2)cc1 (stereo unspecified)	none (no result: IDE inh, CR mimetic SO, HDAC3 inhib, Efflux pump mplx, IDE cell activ)
CCOC(=O)[C@]12CCCC=C1N(Cc1ccc3c(c1)OCO3)C(=O)[C@H](CC(=O)NCCCN1CCCC1=O)C2	none (no result: IDE inh, CR mimetic SO, HDAC3 inhib, Efflux pump mplx, IDE cell activ)
COc1cc(NC(=O)c2csc(-c3ccncc3)n2)cc(C(=O)Nc2cccc(C(F)(F)F)c2)c1	none

Screening results (PubChem)
